# The RNAGym collection of RNA variant scans (doi:10.1002/anie.201605470)
# B1: Osa-1-4 twister ribozyme (parent)
# chain: CCGCCUAACACUGCCAAUGCCGGUCCCAAGCCCGGAUAAAAGUGGAGGGGGCGG
# Variants of: B1
# Experiment: self-cleavage, relative activity (ratio to wild type); higher = more cleavage; co-transcriptional
# Procedure, shortened: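 The 48 positions downstream of the cleavage site in a 54-nucleotide Oryza sativa twister ribozyme template were synthesised at 97 % wild-type base and 1 % of each other base. The template was transcribed in vitro at 37 °C for 2 h, with self-cleavage allowed during transcription. Reads with or without upstream sequence after deep sequencing marked cleavage status, and relative activity is fraction cleaved normalised to wild type.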
row,Variant,self-cleavage
1,A40C C27U,0.03
2,A40C C27G,0.02
3,A40C C27A,0.05
4,A40C G53A,0.09
5,A40C G53C,0.04
6,A40C G53U,0.05
7,A40G C26A,0.05
8,A40G C26G,0.14
9,A40G C26U,0.13
10,A39U U43A,0.43
11,A39U U43C,0.12
12,A39U U43G,0.18
13,A40C C33G,0.02
14,A40C C33U,0.04
15,A40C C33A,0.05
16,A40C A41U,0.42
17,A40C A41G,0.1
18,A40C A41C,0.28
19,A39U A46G,0.04
20,A39U A46C,0.05
21,A39U A46U,0.07
22,A40C,0.09
23,A40G,0.91
24,A40G U12A,0.75

row,Variant,self-cleavage
1,A40G U12G,0.28
2,A40G U12C,0.79
3,A40C G35U,0.08
4,A40C G35A,0.08
5,A40C G35C,0.05
6,A40G C14U,0.2
7,A40G C14G,0.11
8,A40G C14A,0.4
9,A39U G30A,0.04
10,A39U G30U,0.05
11,A39U G30C,0.05
12,A39U G49U,0.08
13,A39U G49C,0.06
14,A39U G49A,0.11
15,A40C C14U,0.05
16,A40C C14G,0.03
17,A40C C14A,0.04
18,A39U C32A,0.08
19,A39U C32U,0.11
20,A39U C32G,0.1
21,A40G G54A,0.3
22,A40G G54U,0.46
23,A40G G54C,0.26
24,A40G C31G,0.08

row,Variant,self-cleavage
1,A40G C31U,0.16
2,A40G C31A,0.03
3,A40C A7U,0.02
4,A40C A7G,0.06
5,A40C A7C,0.02
6,A40C U43A,0.07
7,A40C U43G,0.07
8,A40C U43C,0.07
9,A40C G34A,0.06
10,A40C G34C,0.06
11,A40C G34U,0.05
12,A39U U12C,0.15
13,A39U U12G,0.15
14,A39U U12A,0.59
15,A40C U18A,0.07
16,A40C U18C,0.08
17,A40C U18G,0.09
18,A40C A46G,0.02
19,A40C A46U,0.03
20,A40C A46C,0.04
21,A40G G53C,0.08
22,A40G G53U,0.12
23,A40G G53A,0.2
24,A40C G22C,0.02

row,Variant,self-cleavage
1,A40C G22A,0.09
2,A40C G22U,0.07
3,A39U C52U,1
4,A39U C52G,1.01
5,A39U C52A,0.96
6,A39U G42U,0.07
7,A39U G42A,0.17
8,A39U G42C,0.11
9,A40G G45A,0.09
10,A40G G45C,0.07
11,A40G G45U,0.07
12,A40G G51C,0.07
13,A40G G51U,0.12
14,A40G G51A,0.25
15,A40C C31U,0.06
16,A40C C31G,0.02
17,A40C C31A,0.02
18,A39U G19C,0.07
19,A39U G19U,0.11
20,A39U G19A,0.35
21,A40G G42U,0.07
22,A40G G42A,0.14
23,A40G G42C,0.13
24,A40C G19C,0.02

row,Variant,self-cleavage
1,A40C G19U,0.04
2,A40C G19A,0.07
3,A40C C20U,0.08
4,A40C C20A,0.09
5,A40C C20G,0.04
6,A39U C20G,0.09
7,A39U C20A,0.84
8,A39U C20U,0.96
9,A40G C9U,0.23
10,A40G C9A,0.09
11,A40G C9G,0.18
12,A40C U12G,0.47
13,A40C U12A,0.5
14,A40C U12C,0.07
15,A40G C32U,0.09
16,A40G C32A,0.06
17,A40G C32G,0.1
18,A40C C25A,0.03
19,A40C C25G,0.03
20,A40C C25U,0.04
21,A39U G48C,0.05
22,A39U G48A,0.08
23,A39U G48U,0.06
24,A39U C25A,0.06

row,Variant,self-cleavage
1,A39U C25U,0.45
2,A39U C25G,0.07
3,A39U A41G,0.26
4,A39U A41U,1.03
5,A39U U37A,0.99
6,A39U U37C,1
7,A39U U37G,1.02
8,A40G C20G,0.1
9,A40G C20A,0.78
10,A40G C20U,0.91
11,A40C G50A,0.08
12,A40C G50U,0.07
13,A40C G50C,0.07
14,A39U G53U,0.19
15,A39U G53C,0.07
16,A39U G53A,0.49
17,A40G G23A,0.12
18,A40G G23U,0.05
19,A40G G23C,0.06
20,A40G A7G,0.35
21,A40G A7U,0.08
22,A40G A7C,0.05
23,A40G G19A,0.18
24,A40G G19U,0.11

row,Variant,self-cleavage
1,A40G G19C,0.07
2,A40G C52G,0.65
3,A40G C52U,0.94
4,A40G C52A,0.52
5,A39U G50U,1.01
6,A39U G50C,0.82
7,A39U G50A,0.63
8,A40C C52U,0.1
9,A40C C52A,0.11
10,A40C C52G,0.09
11,A40G G34A,0.44
12,A40G G34U,0.22
13,A40G G34C,0.2
14,A40G C27A,0.11
15,A40G C27U,0.11
16,A40G C27G,0.09
17,A40C G42U,0.03
18,A40C G42A,0.07
19,A40C G42C,0.06
20,A40G C11A,0.14
21,A40G C11G,0.13
22,A40G C11U,0.32
23,A39U C21G,0.07
24,A39U C21U,0.99

row,Variant,self-cleavage
1,A39U C21A,0.38
2,A40G A8C,0.06
3,A40G A8U,0.11
4,A40G A8G,0.18
5,A39U U24C,0.12
6,A39U U24G,0.03
7,A39U U24A,0.07
8,A40C C11G,0.03
9,A40C C11A,0.05
10,A40C C11U,0.07
11,A39U G54U,0.77
12,A39U G54A,0.73
13,A39U G54C,0.73
14,A40C U37C,0.07
15,A40C U37A,0.07
16,A40C U37G,0.12
17,A39U C26G,0.11
18,A39U C26A,0.04
19,A39U C26U,0.54
20,A40C G51U,0.06
21,A40C G51C,0.04
22,A40C G51A,0.06
23,A39U G13C,0.03
24,A39U G13U,0.02

row,Variant,self-cleavage
1,A39U G13A,0.05
2,A39U C9G,0.42
3,A39U C9A,0.33
4,A39U C9U,0.74
5,A40G C21G,0.08
6,A40G C21A,0.25
7,A40G C21U,0.79
8,A40G G13C,0.03
9,A40G G13U,0.02
10,A40G G13A,0.06
11,A39U G45A,0.12
12,A39U G45C,0.06
13,A39U G45U,0.05
14,A40G G44A,0.21
15,A40G G44U,0.38
16,A40G G44C,0.64
17,A40G A41C,0.41
18,A40G A41G,0.22
19,A40G A41U,0.91
20,A39U G44A,0.77
21,A39U G44U,0.9
22,A39U G44C,0.91
23,A40G G49A,0.09
24,A40G G49U,0.09

row,Variant,self-cleavage
1,A40G G49C,0.07
2,A40C G13A,0.03
3,A40C G13U,0.01
4,A40C G13C,0.01
5,A39U G23C,0.06
6,A39U G23U,0.05
7,A39U G23A,0.26
8,A40G G35U,0.69
9,A40G G35C,0.12
10,A40G G35A,0.71
11,A39U C11G,0.24
12,A39U C11A,0.38
13,A39U C11U,0.89
14,A40C G44A,0.09
15,A40C G44U,0.06
16,A40C G44C,0.09
17,A40G G50C,0.29
18,A40G G50A,0.43
19,A40G G50U,0.54
20,A39U U18C,0.97
21,A39U U18G,0.88
22,A39U U18A,0.95
23,A40G C33G,0.06
24,A40G C33U,0.15

row,Variant,self-cleavage
1,A40G C33A,0.08
2,A40C G48A,0.02
3,A40C G48U,0.03
4,A40C G48C,0.02
5,A40G G30A,0.03
6,A40G G30U,0.05
7,A40G G30C,0.04
8,A40G G48C,0.08
9,A40G G48A,0.08
10,A40G G48U,0.06
11,A40C C9G,0.07
12,A40C C9A,0.02
13,A40C C9U,0.05
14,A40C C15G,0.04
15,A40C C15A,0.05
16,A40C C15U,0.05
17,A40C G49A,0.04
18,A40C G49U,0.03
19,A40C G49C,0.02
20,A40G A46C,0.06
21,A40G A46G,0.05
22,A40G A46U,0.08
23,A40C G30U,0.01
24,A40C G30C,0.02

row,Variant,self-cleavage
1,A40C G30A,0.02
2,A40C G54A,0.09
3,A40C G54C,0.07
4,A40C G54U,0.12
5,A39U G47C,0.07
6,A39U G47U,0.11
7,A39U G47A,0.13
8,A39U C15U,0.56
9,A39U C15G,0.23
10,A39U C15A,0.24
11,A40G G22C,0.06
12,A40G G22A,0.46
13,A40G G22U,0.16
14,A39U G34C,0.25
15,A39U G34U,0.53
16,A39U G34A,0.68
17,A39U G51C,0.06
18,A39U G51U,0.28
19,A39U G51A,0.61
20,A39U C33G,0.07
21,A39U C33A,0.09
22,A39U C33U,0.52
23,A40C G45C,0.03
24,A40C G45U,0.03

row,Variant,self-cleavage
1,A40C G45A,0.04
2,A40C C21G,0.02
3,A40C C21A,0.07
4,A40C C21U,0.09
5,A40C G23A,0.06
6,A40C G23U,0.02
7,A40C G23C,0.02
8,A39U G22A,0.93
9,A39U G22C,0.06
10,A39U G22U,0.67
11,A40C C32U,0.03
12,A40C C32G,0.03
13,A40C C32A,0.04
14,A39U C27A,0.12
15,A39U C27G,0.09
16,A39U C27U,0.12
17,A39U C31G,0.08
18,A39U C31A,0.03
19,A39U C31U,0.67
20,A40G C25G,0.06
21,A40G C25U,0.14
22,A40G C25A,0.06
23,A40G G47A,0.11
24,A40G G47U,0.1

row,Variant,self-cleavage
1,A40G G47C,0.06
2,A39U C14G,0.12
3,A39U C14U,0.17
4,A39U C14A,0.09
5,A39U G35A,0.83
6,A39U G35C,0.19
7,A39U G35U,0.87
8,A40C G47U,0.04
9,A40C G47A,0.05
10,A40C G47C,0.03
11,A40C C26A,0.02
12,A40C C26U,0.04
13,A40C C26G,0.02
14,A40C A8C,0.04
15,A40C A8U,0.04
16,A40C A8G,0.05
17,A40C U24G,0.01
18,A40C U24A,0.04
19,A40C U24C,0.03
20,A40G C15U,0.13
21,A40G C15A,0.13
22,A40G C15G,0.14
